As a reminder, the MIC is the lowest concentration that inhibits growth of the organism. The low end stands for greater potency, the high end for weaker potency. In general, ΔTm refers to the shift of the melting midpoint relative to a reference. A word on the IC50: it is the point on the concentration scale where inhibition reaches its midpoint.

In brackets after ≈: the same amount, converted by molar mass. Activity calls are given as the source filed them. No cut-off for these calls is given here.

Experimental findings from ChEMBL document CHEMBL4014329, “Selective Inhibition of Escherichia coli RNA and DNA Topoisomerase I by Hoechst 33258 Derived Mono- and Bisbenzimidazoles” (J Med Chem, 2017) are described below.

Data set [1] concerns Staphylococcus aureus. The data set can be described thus: Antibacterial activity against methicillin-resistant Staphylococcus aureus A960649 after 24 hrs by microbroth dilution method. The following applies: A960649, 24 h. Type of data set: functional. An outline of the steps: (§1)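 Mueller-Hinton broth cultures grown at 37 °C with shaking to log phase, pelleted, resuspended in 0.85% saline to OD625 0.1. Broth microdilution per CLSI guidelines, final inoculum 5 × 10^5 CFU/mL, in triplicate, 24 h at 37 °C. Growth read as OD625. MIC is the lowest concentration giving complete growth inhibition versus untreated controls.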

Data set [2] has as its system Enterococcus faecalis. Nature of the data set: Antibacterial activity against Enterococcus faecalis ATCC 29212 after 24 hrs by microbroth dilution method. Type of data set: functional. The following applies: ATCC 29212, 24 h. In outline:
(§2)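 Microbroth dilution per CLSI guidelines. Organisms grown in Mueller−Hinton broth at 37 °C with shaking to log phase, pelleted, resuspended in 0.85% saline to OD625 0.1. Final inoculum 5 × 10^5 CFU/mL; triplicate; 24 h at 37 °C. OD625 read; MIC = lowest concentration completely inhibiting growth versus untreated controls.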
(In general: Broth dilution looks for growth in wells or tubes with falling amounts of substance.)

Data set [3] has as its system Klebsiella pneumoniae. Nature of the data set: Antibacterial activity against Klebsiella pneumoniae NR15410 after 24 hrs by microbroth dilution method. The format is functional. Conditions: NR15410, 24 h. In outline: as §2
In data set [4] the test system is Pseudomonas aeruginosa. The data set can be described thus: Antibacterial activity against Pseudomonas aeruginosa ATCC 27853 after 24 hrs by microbroth dilution method. Type of data set: functional. Conditions: ATCC 27853, 24 h. In outline:
as §2

A short description of data set [5]: Binding affinity to dA60.dT60 B-DNA duplex (unknown origin) assessed as induction of biphasic transition at <5 uM by UV-vis spectrophotometric analysis.
In data set [6] the test system is Staphylococcus aureus. The data set can be described thus: Antibacterial activity against Staphylococcus aureus ATCC 29213 after 24 hrs by microbroth dilution method. Type of data set: functional. Conditions: ATCC 29213, 24 h. In outline: as §2
Data set [7] deals with Escherichia coli. The data set can be described thus: Antibacterial activity against Escherichia coli K-12 after 24 hrs by microbroth dilution method. Type of data set: functional. Conditions: K-12, 24 h. In outline:
as §2

Data set [8] relates to Enterococcus faecium. The data set can be described thus: Antibacterial activity against Enterococcus faecium BM4105RF after 24 hrs by microbroth dilution method. The format is functional. In outline:
as §1

The test system of data set [9] is Staphylococcus epidermidis. Nature of the data set: Antibacterial activity against Staphylococcus epidermidis ATCC 12384 after 24 hrs by microbroth dilution method. The format is functional. The following applies: ATCC 12384, 24 h. In outline: as §2
Data set [10] relates to Citrobacter freundii. Nature of the data set: Antibacterial activity against Citrobacter freundii 4747CFAA after 24 hrs by microbroth dilution method. The format is functional. An outline of the steps:
as §2

Data set [11] relates to Staphylococcus aureus. Nature of the data set: Antibacterial activity against methicillin-resistant Staphylococcus aureus 33591 after 24 hrs by microbroth dilution method. Type of data set: functional. Conditions: Staphylococcus aureus, 33591, 24 h. An outline of the steps: as §1
Data set [12] deals with Escherichia coli. Nature of the data set: Inhibition of Escherichia coli RNA topoisomerase 1 using circular RNA as substrate up to 50 uM after 1.5 hrs by SDS-PAGE analysis. In outline: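 10 nM E. coli topoisomerase I premixed with reaction buffer and inhibitor diluted in DMSO, then circular RNA substrate added; 1.5 h incubation. Stopped with proteinase K/SDS/EDTA buffer. Trefoil RNA knot product separated from circular substrate on 15% TBE−urea gels and detected by phosphorimaging. DMSO-only control included.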

Data set [13] can be described thus: Binding affinity to dA60.dT60 B-DNA duplex (unknown origin) assessed as change in melting temperature at 10 uM by UV-vis spectrophotometric analysis. In outline: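 UV melting of dA60·dT60 at 1 μM/duplex with compound at 10 μM. Buffer 10 mM sodium cacodylate, 0.1 mM EDTA, 100 mM NaCl, pH 7.0; duplex pre-annealed from 95 °C. Compound stocks in DMSO diluted into buffer. Heating at 0.2 °C/min, monitored at 260 nm, points every 1.0 °C; Tm taken from derivatives.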

Data set [14] has as its system Enterobacter cloacae. The data set can be described thus: Antibacterial activity against Enterobacter cloacae ATCC 13047 after 24 hrs by microbroth dilution method. The format is functional. The following applies: ATCC 13047, 24 h. An outline of the steps: as §2
For data set [15], the target named is T1, DNA topoisomerase 1 (Homo sapiens, UniProt P11387).
T1 sequence (P11387 whole entry): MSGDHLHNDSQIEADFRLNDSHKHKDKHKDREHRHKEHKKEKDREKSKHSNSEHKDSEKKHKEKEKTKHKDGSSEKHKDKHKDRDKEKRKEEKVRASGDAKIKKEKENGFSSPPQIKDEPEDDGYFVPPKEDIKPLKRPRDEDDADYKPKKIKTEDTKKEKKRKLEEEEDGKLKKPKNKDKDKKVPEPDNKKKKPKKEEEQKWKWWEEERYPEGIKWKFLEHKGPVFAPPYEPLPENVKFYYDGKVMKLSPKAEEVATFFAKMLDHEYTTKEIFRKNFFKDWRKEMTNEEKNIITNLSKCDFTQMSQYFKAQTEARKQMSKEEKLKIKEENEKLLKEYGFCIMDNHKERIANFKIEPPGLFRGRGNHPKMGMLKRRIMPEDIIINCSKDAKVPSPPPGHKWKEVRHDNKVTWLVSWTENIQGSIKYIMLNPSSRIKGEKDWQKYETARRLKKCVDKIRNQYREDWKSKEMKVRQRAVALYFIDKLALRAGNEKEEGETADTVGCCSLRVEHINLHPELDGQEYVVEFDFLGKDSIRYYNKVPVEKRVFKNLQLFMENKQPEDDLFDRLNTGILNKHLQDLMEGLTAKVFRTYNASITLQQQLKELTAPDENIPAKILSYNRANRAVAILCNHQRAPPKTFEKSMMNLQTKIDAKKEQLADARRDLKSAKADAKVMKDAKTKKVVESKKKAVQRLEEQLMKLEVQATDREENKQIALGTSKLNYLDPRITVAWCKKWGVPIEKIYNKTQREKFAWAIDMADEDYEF
The data set can be described thus: Inhibition of human DNA topoisomerase 1 using plasmid pBAD-GFPuv as substrate after 30 mins by agarose gel electrophoresis.

In data set [16] the test system is Acinetobacter baumannii. The data set can be described thus: Antibacterial activity against Acinetobacter baumannii ATCC 19606 after 24 hrs by microbroth dilution method. The format is functional. Conditions: ATCC 19606 = CIP 70.34 = JCM 6841, 24 h. An outline of the steps: as §2
Data set [17] has as its system Escherichia coli. The data set can be described thus: Antibacterial activity against Escherichia coli ATCC 25922 after 24 hrs by microbroth dilution method. Type of data set: functional. Conditions: ATCC 25922, 24 h. An outline of the steps: as §2
The nature of data set [18]: Inhibition of Escherichia coli DNA topoisomerase 1 using plasmid pBAD-GFPuv as substrate after 15 mins by agarose gel electrophoresis. An outline of the steps:
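E. coli topoisomerase I at 6 nM relaxing 150 ng supercoiled pBAD-GFPuv. 15 min at 37 °C, phenol-stopped, 1% agarose gel, ethidium stain. IC50 is the concentration leaving 50% DNA supercoiled; three independent determinations.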

The subject of data set [19] is Shigella flexneri. The data set can be described thus: Antibacterial activity against Shigella flexneri 2457NR517 after 24 hrs by microbroth dilution method. The following applies: 2457NR517, 24 h. Type of data set: functional. In outline:
as §1

The subject of data set [20] is Staphylococcus aureus. Nature of the data set: Antibacterial activity against Staphylococcus aureus ATCC 33591 after 24 hrs by microbroth dilution method. Type of data set: functional. Conditions: ATCC 33591, 24 h. An outline of the steps: as §2
Data set [21] has as its system DU-145. Nature of the data set: Cytotoxicity against human DU145 cells after 48 hrs by SRB assay. The following applies: human, du-145, 48 h. The format is cell-based. An outline of the steps:
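Cells cultured per ATCC protocols, seeded and grown 24 h (37 °C, 5% CO2), then treated in triplicate at final 20, 10, 5, 2.5, 1.25, 0.625 and 0.0625 μM for 48 h. Fixed with cold TCA (16% final, 4 °C, 1 h), stained with SRB in 1% acetic acid, dye solubilized in 10 mM Tris base, A560 read. IC50 derived; study in duplicate.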

In data set [22] the test system is Escherichia coli. The data set can be described thus: Inhibition of Escherichia coli DNA gyrase using relaxed plasmid pBAD-GFPuv as substrate after 30 mins by agarose gel electrophoresis.

Turning to `C#CCOCCCCCCOc1ccc(-c2nc3ccc(-c4nc5ccc(N6CCN(C)CC6)cc5[nH]4)cc3[nH]2)cc1`, the MIC in data set [1] was over 32 µg/mL; in data set [2], 16 to 32 µg/mL (≈ 28.4 to 56.9 µM); in data set [3] it was over 32 µg/mL; in [4], 16 to 32 µg/mL (≈ 28.4 to 56.9 µM); in data set [6], 16 to 32 µg/mL (≈ 28.4 to 56.9 µM); in data set [7], 8 µg/mL (≈ 14.2 µM). Also, the MIC in data set [8], in data set [9], in data set [10], in data set [11], in data set [14] and in [16] was over 32 µg/mL throughout. Moreover, the MIC in data set [17] was 16 to 32 µg/mL (≈ 28.4 to 56.9 µM); in data set [19], over 32 µg/mL; in data set [20] it was 16 to 32 µg/mL (≈ 28.4 to 56.9 µM). The result in data set [5] was Active. Further, the inhibition entry in data set [12] is “inactive”. In data set [13], the ΔTm was 18.3 °C. Moreover, the IC50 in data set [15] was over 50 µM; in [18] it was 3.2 µM. Besides, the Activity entry in [21] is listed as “Toxic”.
Take `C#CCOCCCCOc1ccc(-c2nc3ccc(-c4nc5ccc(N6CCN(C)CC6)cc5[nH]4)cc3[nH]2)cc1`: the minimal inhibitory concentration (MIC) in data set [1] is 1 to 2 µg/mL (≈ 1.87 to 3.74 µM); in [3], over 32 µg/mL; in data set [4], 16 µg/mL (≈ 29.9 µM); in data set [8] it was 1 to 2 µg/mL (≈ 1.87 to 3.74 µM); in data set [9], 4 µg/mL (≈ 7.48 µM); in data set [11] it was 1 µg/mL (≈ 1.87 µM). Also, the MIC in data set [14] was over 32 µg/mL; in data set [16], 8 µg/mL (≈ 15 µM); in data set [17], 8 to 16 µg/mL (≈ 15 to 29.9 µM); in data set [19], 4 µg/mL (≈ 7.48 µM). Moreover, the inhibition entry in data set [22] and in data set [12] was “inactive” each time. In data set [21], the Activity entry is on record as “Toxic”.
In the case of `C#CCOc1ccc(-c2nc3ccc(-c4nc5ccc(N6CCN(C)CC6)cc5[nH]4)cc3[nH]2)cc1`, the MIC in [1] was 1 to 2 µg/mL (≈ 2.16 to 4.32 µM); in [3] it was over 32 µg/mL; in data set [4] it was 16 µg/mL (≈ 34.6 µM); in data set [8] it was 1 to 2 µg/mL (≈ 2.16 to 4.32 µM); in data set [9], 1 to 2 µg/mL (≈ 2.16 to 4.32 µM); in data set [10], 4 µg/mL (≈ 8.65 µM). Moreover, the MIC is 32 µg/mL (≈ 69.2 µM) in data set [14], over 32 µg/mL in [16], 8 µg/mL (≈ 17.3 µM) in data set [17] and 1 to 2 µg/mL (≈ 2.16 to 4.32 µM) in data set [19]. In addition, the inhibition result in data set [22] and in [12] was “inactive” each time. Moreover, the Activity result in data set [21] is “Toxic”.
Regarding `COC(=O)c1cc(N2CCN(C)CC2)cc2[nH]c(-c3ccc(O)cc3)nc12`, the minimal inhibitory concentration (MIC) is over 32 µg/mL in data set [1]; 16 to 32 µg/mL (≈ 43.7 to 87.3 µM) in data set [2]; over 32 µg/mL in data set [3]; 16 µg/mL (≈ 43.7 µM) in data set [4]; 16 to 32 µg/mL (≈ 43.7 to 87.3 µM) in data set [6]; 16 µg/mL (≈ 43.7 µM) in data set [7]. The minimal inhibitory concentration (MIC) in [8], in data set [9], in data set [10], in data set [11], in data set [14] and in data set [16] was over 32 µg/mL throughout. Also, the figures for the MIC in [17], in data set [19] and in [20] were 16 µg/mL (≈ 43.7 µM), over 32 µg/mL and 16 to 32 µg/mL (≈ 43.7 to 87.3 µM), respectively. Also, the result in data set [5] was Active. Moreover, in data set [13], the ΔTm amounted to 0 °C.
